ChEMBL document CHEMBL1287804, “Synthesis, binding studies and molecular modeling of novel cannabinoid receptor ligands” (Bioorg Med Chem, 2010)
Activity calls are given as the source filed them. No cut-off for these calls is given here.

Assays:
Cannabinoid receptor 1 [1] = molecular target: T1, Cannabinoid receptor 1 (Homo sapiens, UniProt P21554); assay: Displacement of [3H]-CP-55940 from human recombinant CB1 receptor expressed in HEK293 cells at 10 uM; format: cell-based
How it was run: (§1)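 Radioligand binding with human recombinant CB1 and CB2 receptors. The highest concentration tested was 10 µM, and percent displacement was recorded at that concentration. IC50 and Ki were calculated for each receptor. The selectivity index is Ki(CB1)/Ki(CB2).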

[2] = molecular target: T2, Fatty-acid amide hydrolase 1 (Rattus norvegicus) (UniProt P97612); assay: Inhibition of FAAH-mediated [14C]anandamide hydrolysis in rat brain membrane assessed as [14C]-ethanolamine production up to 50 uM after 30 mins by scintillation counting; format: cell membranes
T2 sequence (whole entry): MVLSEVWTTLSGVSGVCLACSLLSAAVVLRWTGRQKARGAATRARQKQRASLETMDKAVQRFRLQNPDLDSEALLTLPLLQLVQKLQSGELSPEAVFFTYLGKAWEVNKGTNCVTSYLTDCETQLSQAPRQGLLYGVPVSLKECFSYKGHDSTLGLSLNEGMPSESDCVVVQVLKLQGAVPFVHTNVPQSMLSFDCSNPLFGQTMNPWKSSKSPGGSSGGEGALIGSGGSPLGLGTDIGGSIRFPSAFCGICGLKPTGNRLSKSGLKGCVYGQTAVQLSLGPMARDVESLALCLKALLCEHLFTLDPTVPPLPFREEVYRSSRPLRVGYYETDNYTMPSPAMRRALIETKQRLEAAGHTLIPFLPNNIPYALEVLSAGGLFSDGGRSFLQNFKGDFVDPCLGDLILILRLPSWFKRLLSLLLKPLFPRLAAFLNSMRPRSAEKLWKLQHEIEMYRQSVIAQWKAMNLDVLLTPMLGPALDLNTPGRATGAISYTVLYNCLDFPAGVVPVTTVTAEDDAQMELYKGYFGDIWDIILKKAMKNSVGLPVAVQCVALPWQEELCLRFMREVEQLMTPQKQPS

Cannabinoid receptor 2 [3] = molecular target: T3, Cannabinoid receptor 2 (Homo sapiens, UniProt P34972); assay: Displacement of [3H]-CP-55940 from human recombinant CB2 receptor expressed in HEK293 cells; format: cell-based
T3 sequence (P34972 whole entry): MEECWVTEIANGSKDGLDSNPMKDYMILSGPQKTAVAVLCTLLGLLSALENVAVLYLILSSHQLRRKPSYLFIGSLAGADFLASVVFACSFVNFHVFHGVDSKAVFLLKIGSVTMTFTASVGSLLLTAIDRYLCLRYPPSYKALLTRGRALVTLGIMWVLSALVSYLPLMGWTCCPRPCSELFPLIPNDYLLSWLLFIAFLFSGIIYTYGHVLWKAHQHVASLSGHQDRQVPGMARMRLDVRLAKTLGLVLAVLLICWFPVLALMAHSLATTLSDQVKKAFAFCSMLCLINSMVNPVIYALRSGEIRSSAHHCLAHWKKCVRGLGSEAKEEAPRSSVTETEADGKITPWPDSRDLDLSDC
How it was run: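 Radioligand binding assay on human recombinant CB2 receptor. The read-out was percent displacement of radioligand at the highest concentration tested. IC50 values were determined, and Ki values were calculated from them.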

Cannabinoid receptor 1 [4] = molecular target: T1, Cannabinoid receptor 1; assay: Displacement of [3H]-CP-55940 from human recombinant CB1 receptor expressed in HEK293 cells; format: cell-based; how it was run: as §1
Cannabinoid receptor 2 [5] = molecular target: T3, Cannabinoid receptor 2; assay: Displacement of [3H]-CP-55940 from human recombinant CB2 receptor expressed in HEK293 cells at 10 uM; format: cell-based; how it was run: as §1
Homo sapiens = species: Homo sapiens; assay: Selectivity index, ratio of Ki for human recombinant CB1 receptor to Ki for human recombinant CB2 receptor; how it was run: as §1

T1 sequence (P21554 whole entry): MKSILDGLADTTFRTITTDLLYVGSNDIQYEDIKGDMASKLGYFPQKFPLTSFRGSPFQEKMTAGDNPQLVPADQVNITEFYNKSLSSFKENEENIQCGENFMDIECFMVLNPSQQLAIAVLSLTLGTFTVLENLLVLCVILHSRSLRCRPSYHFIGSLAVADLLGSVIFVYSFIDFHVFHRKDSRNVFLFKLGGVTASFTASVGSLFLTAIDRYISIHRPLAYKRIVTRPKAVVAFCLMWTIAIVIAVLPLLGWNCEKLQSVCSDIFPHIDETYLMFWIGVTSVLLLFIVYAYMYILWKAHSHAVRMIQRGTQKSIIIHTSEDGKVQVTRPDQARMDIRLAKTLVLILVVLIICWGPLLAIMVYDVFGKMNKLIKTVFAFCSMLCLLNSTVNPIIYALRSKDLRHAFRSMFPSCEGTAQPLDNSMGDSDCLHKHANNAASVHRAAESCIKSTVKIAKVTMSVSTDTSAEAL

| Ratio Ki (Homo sapiens) | Structure (SMILES) | Activity (Cannabinoid receptor 1 [1]) [%] | inhibition [2] | IC50 (Cannabinoid receptor 2 [3]) [µM] | Ki (Cannabinoid receptor 2 [3]) [µM] | IC50 (Cannabinoid receptor 1 [4]) [µM] | Ki (Cannabinoid receptor 1 [4]) [µM] | Activity (Cannabinoid receptor 2 [5]) [%] |
| --- | --- | --- | --- | --- | --- | --- | --- | --- |
| – | O=C(/C=C/c1ccc2ccccc2c1)CCCC(=O)N1CCCCC1 | 34 | inactive | > 10 | > 10 | > 10 | > 10 | 36.8 |
| – | O=C(/C=C/c1ccc2ccccc2c1)CCC(=O)NC1CC1 | 3.25 | inactive | > 10 | > 10 | > 10 | > 10 | 35.6 |
| – | O=C(/C=C/c1ccc2ccccc2c1)CCC(=O)N(CCO)CCO | 1.81 | inactive | > 10 | > 10 | > 10 | > 10 | 27.3 |
| > 9.71 | O=C(/C=C/c1ccc2ccccc2c1)CCCC(=O)NCCO | 4.58 | inactive | 4.08 | 1.03 | > 10 | > 10 | 72 |
| – | COc1ccc(/C=C/C(=O)CCC(=O)N2CCCCC2)cc1OC | < 50 | inactive | > 10 | > 10 | > 10 | > 10 | 50 |
| > 4.9 | O=C(/C=C/c1ccc2ccccc2c1)CCCC(=O)NC1CC1 | 15.3 | inactive | 8.02 | 2.04 | > 10 | > 10 | 56.7 |
| – | O=C(/C=C/c1ccc2ccccc2c1)CCC(=O)Nc1ccc(O)cc1 | < 50 | inactive | > 10 | > 10 | > 10 | > 10 | < 50 |
| > 4 | CCOC(=O)CNC(=O)CCC(=O)/C=C/c1ccc2ccccc2c1 | 5.73 | inactive | 9.82 | 2.5 | > 10 | > 10 | 54.6 |
| – | CCOC(=O)CNC(=O)CCCC(=O)/C=C/c1ccc2ccccc2c1 | 41.5 | inactive | > 10 | > 10 | > 10 | > 10 | 41.7 |
| – | O=C(O)CCC(=O)/C=C/c1ccc2ccccc2c1 | 11.8 | inactive | > 10 | > 10 | > 10 | > 10 | 13.7 |
| – | COc1ccc(/C=C/C(=O)CCC(=O)Nc2ccc(O)cc2)cc1 | < 50 | inactive | > 10 | > 10 | > 10 | > 10 | < 50 |
| – | O=C(/C=C/c1ccc(-c2ccccc2)cc1)CCC(=O)NCCO | 5.25 | inactive | > 10 | > 10 | > 10 | > 10 | 46.1 |
| – | O=C(O)CCCC(=O)/C=C/c1ccc2ccccc2c1 | 21.5 | inactive | > 10 | > 10 | > 10 | > 10 | 23.4 |
| – | C[C@H](CO)NC(=O)CCC(=O)/C=C/c1ccc2ccccc2c1 | 2.48 | inactive | > 10 | > 10 | > 10 | > 10 | 38.3 |
| > 4.44 | O=C(CCC(=O)NCCO)CCc1ccc(-c2ccccc2)cc1 | 10.9 | inactive | 8.85 | 2.25 | > 10 | > 10 | 53 |
| > 4.41 | O=C(/C=C/c1ccc2ccccc2c1)CCC(=O)NCCO | 0 | inactive | 1 | 1.03 | > 10 | > 10 | 56.5 |
| – | COc1ccc(/C=C/C(=O)CCC(=O)NCCO)cc1OC | < 50 | inactive | > 10 | > 10 | > 10 | > 10 | < 50 |
| – | O=C(/C=C/c1ccc2ccccc2c1)CCC(=O)N1CCCCC1 | < 50 | inactive | > 10 | > 10 | > 10 | > 10 | < 50 |
| – | O=C(CCC(=O)N1CCOCC1)c1ccc(-c2ccccc2)cc1 | 12.2 | inactive | > 10 | > 10 | > 10 | > 10 | 14.9 |
| – | C[C@@H](CO)NC(=O)CCCC(=O)/C=C/c1ccc2ccccc2c1 | > 10 | inactive | > 10 | > 10 | > 10 | > 10 | 37.7 |
